What was measured:
[1] = target: T1, Peroxisome proliferator-activated receptor gamma (Homo sapiens, UniProt P37231); test: Agonist activity against human Gal4-fussed PPARgamma in HEK293 cells by luciferase reporter gene assay; format: functional, cell-based
T1 sequence (P37231 whole entry): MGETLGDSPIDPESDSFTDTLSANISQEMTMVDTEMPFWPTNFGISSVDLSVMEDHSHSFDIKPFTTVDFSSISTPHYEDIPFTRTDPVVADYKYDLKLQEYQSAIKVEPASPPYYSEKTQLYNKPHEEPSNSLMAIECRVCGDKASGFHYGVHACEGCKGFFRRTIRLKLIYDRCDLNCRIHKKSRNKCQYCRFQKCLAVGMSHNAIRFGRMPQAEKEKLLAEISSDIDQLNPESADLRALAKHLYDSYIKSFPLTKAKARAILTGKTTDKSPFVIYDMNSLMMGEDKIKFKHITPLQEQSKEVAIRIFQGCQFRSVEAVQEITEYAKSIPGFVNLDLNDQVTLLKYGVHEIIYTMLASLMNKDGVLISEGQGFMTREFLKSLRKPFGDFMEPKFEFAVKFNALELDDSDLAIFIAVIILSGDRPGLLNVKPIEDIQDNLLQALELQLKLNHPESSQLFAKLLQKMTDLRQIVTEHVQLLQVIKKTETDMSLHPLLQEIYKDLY
Procedure, shortened: (§1)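 Transactivation assay in HEK293 cells with a luciferase reporter. After cell lysis, luciferin is added and luminescence is read. EC50 is the ligand concentration giving half-maximal fold induction. Maximal efficacy is expressed as % of standards, with fenofibrate at 100 µM = 100% for PPARα and rosiglitazone at 1 µM = 100% for PPARγ. Data are normalized to known agonists at 1 µM.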

[2] = target: T2, Peroxisome proliferator-activated receptor alpha (Homo sapiens, UniProt Q07869); test: Agonist activity against human Gal4-fussed PPARalpha in HEK293 cells by luciferase reporter gene assay; format: functional, cell-based; procedure, shortened: as §1
T2 sequence (Q07869 whole entry): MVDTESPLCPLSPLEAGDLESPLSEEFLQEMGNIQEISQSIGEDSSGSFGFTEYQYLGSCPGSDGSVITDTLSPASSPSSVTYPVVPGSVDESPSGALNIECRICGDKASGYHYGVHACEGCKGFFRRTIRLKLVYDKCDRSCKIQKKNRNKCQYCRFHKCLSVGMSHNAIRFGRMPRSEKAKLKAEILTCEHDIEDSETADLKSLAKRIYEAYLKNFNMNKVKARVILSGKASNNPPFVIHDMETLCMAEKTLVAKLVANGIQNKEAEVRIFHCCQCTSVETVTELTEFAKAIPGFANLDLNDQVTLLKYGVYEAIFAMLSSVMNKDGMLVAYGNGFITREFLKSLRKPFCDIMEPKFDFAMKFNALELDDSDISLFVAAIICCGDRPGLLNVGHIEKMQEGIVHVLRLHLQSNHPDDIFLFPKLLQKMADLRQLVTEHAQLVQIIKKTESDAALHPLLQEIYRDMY

[3] = target: T3, Peroxisome proliferator-activated receptor gamma (Homo sapiens) (UniProt P37231); test: Agonist activity against human Gal4-fussed PPARgamma by luciferase reporter gene assay relative to rosiglitazone
T3 sequence (whole entry): T1 sequence (P37231 whole entry)

[4] = target: T4, Peroxisome proliferator-activated receptor alpha (Homo sapiens) (UniProt Q07869); test: Agonist activity against human Gal4-fussed PPARalpha by luciferase reporter gene assay relative to finofibrate; format: functional
T4 sequence (whole entry): T2 sequence (Q07869 whole entry)
Procedure, shortened: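 Gal4-fused human PPARα transactivation in HEK293 cells with a luciferase reporter, read as luminescence after cell lysis and luciferin addition. EC50 is the ligand concentration (µM) giving half-maximal fold induction. Maximal efficacy is expressed as a percentage of fenofibrate at 100 µM (set as 100%). Intrinsic activity is the response at 1 µM as a percentage of the standard at 1 µM.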

[5] = Agonist activity at hamster PPARalpha; format: functional, Cricetulus griseus
Cricetulus griseus = organism: Cricetulus griseus; test: Agonist activity at hamster PPARalpha relative to fenofibrate; format: functional
Hamster [6] = test: Antidyslipidemic activity in hamster assessed as decrease in triglyceride level at 10 mg/kg, po; format: functional, Cricetinae; design: scale not given: the % may be the effect or the level left
Procedure, shortened: (§2)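 Hamsters kept on high-fat diet for 2 weeks, then dosed 10 mg/kg by oral gavage once daily for 21 days (n = 8). Vehicle: 5% cremophor, 10% NMP, 5% EtOH, 80% water. HDL-c and TG measured at study end. Statistics by Dunnett test, p < 0.05.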

Hamster [7] = test: Antidyslipidemic activity in hamster assessed as decrease in HDL level at 10 mg/kg, po; format: functional, Cricetinae; design: scale not given: the % may be the effect or the level left; procedure, shortened: as §2
[8] = Volume of distribution at steady state Sprague-Dawley rat at 5 mg/kg, iv and 10 mg/kg, po; format: ADME, organism-based; details: in vivo, read-out: Vdss
Procedure, shortened: (§3)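 Male Sprague-Dawley rats (n = 2) given 5 mg/kg IV and 10 mg/kg PO. Vehicle: 10% NMP, 20% PEG-400, 70% potassium phosphate buffer.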

[9] = Half life in Sprague-Dawley rat at 5 mg/kg, iv and 10 mg/kg, po; format: ADME, organism-based; details: in vivo; procedure, shortened: as §3
[10] = Mean retention time in Sprague-Dawley rat at 5 mg/kg, iv and 10 mg/kg, po; format: ADME, organism-based; details: in vivo; procedure, shortened: as §3
Hamster [11] = test: Induction of hydrase mRNA level in hamster liver at 10 mg/kg, po after 6 hrs relative to fenofibrate; format: functional, Cricetinae
Procedure, shortened: (§4)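 Single oral dose of 10 mpk in hamsters, with fenofibrate reference at 100 mpk. Liver PDK4 and HD mRNA measured at 6 h post-dose. Values expressed relative to fenofibrate, set as 100%.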

Hamster [12] = test: Induction of PDK4 mRNA level in hamster liver at 10 mg/kg, po after 6 hrs relative to fenofibrate; format: functional, Cricetinae; procedure, shortened: as §4
[13] = Clearance in Sprague-Dawley rat at 5 mg/kg, iv and 10 mg/kg, po; format: ADME, organism-based; details: in vivo; procedure, shortened: as §3
[14] = Drug level in hamster liver at 10 mg/kg, po; format: ADME, organism-based; design: dose 10 mg/kg, route oral; details: cricetinae, in vivo, read-out: Drug uptake
Procedure, shortened: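 High-fat-fed hamsters (2 weeks on diet), 10 mg/kg po once daily for 21 days (n = 8). Vehicle: 5% cremophor/10% NMP/5% EtOH/80% water. Liver drug level taken 1 h post-dose in the fed state.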

[15] = Oral bioavailability in Sprague-Dawley rat at 10 mg/kg; format: ADME, organism-based; details: in vivo
Procedure, shortened: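 Male Sprague-Dawley rats (n = 2). Oral dose 10 mg/kg, with 5 mg/kg IV for comparison. Vehicle: 10% NMP, 20% PEG-400, 70% potassium phosphate buffer.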

## COC(=O)N(CC(=O)O)Cc1cccc(OCc2csc(-c3ccc(C)cc3)n2)c1
[1]
  EC50: 9290 nM
[2]
  EC50: 41.8 nM
[3]
  Emax: 84%
[4]
  Emax: 71%

## COc1cccc(OC(=O)N(CC(=O)O)[C@@H](C)c2cccc(OCc3coc(-c4ccc(Cl)cc4)n3)c2)c1
[1]
  EC50: 772 nM
[5]
  EC50: 66 nM
[2]
  EC50: 13 nM
Cricetulus griseus
  Emax: 71%
[3]
  Emax: 95%
[4]
  Emax: 69%
Hamster [6]
  Activity: 49%
Hamster [7]
  Activity: 39%

## COC(=O)N(CC(=O)O)Cc1cccc(OCc2coc(-c3ccc(F)c(Cl)c3)n2)c1
[1]
  EC50: 6390 nM
[2]
  EC50: 395 nM
[3]
  Emax: 54%
[4]
  Emax: 97%

## COC(=O)N(CC(=O)O)[C@@H](C)c1cccc(OCc2coc(-c3ccc(Cl)cc3)n2)c1
[1]
  EC50: > 8300 nM
[2]
  EC50: 73 nM
[3]
  Emax: 189%
[4]
  Emax: 65%

## COC(=O)N(CC(=O)O)Cc1cccc(OCc2coc(-c3ccc(F)cc3F)n2)c1
[1]
  EC50: > 25000 nM
[2]
  EC50: 1090 nM
[4]
  Emax: 78%

## COC(=O)N(CC(=O)O)Cc1cccc(OCc2nc(-c3ccc(Cl)cc3)oc2C)c1
[8]
  Vd: 0.7 L/kg
[9]
  half-life: 3.2 h
Cricetulus griseus
  Emax: 83%
[3]
  Emax: 82%
[4]
  Emax: 79%
Hamster [6]
  Activity: 77%
Hamster [7]
  Activity: 20%
[10]
  MRT: 2.8 h
Hamster [11]
  Activity: 277%
Hamster [12]
  Activity: 230%
[13]
  clearance: 4.3 mL/min/kg

## COC(=O)N(CC(=O)O)Cc1cccc(OCc2coc(-c3cccc(C)c3)n2)c1
[1]
  EC50: > 25000 nM
[2]
  EC50: 451 nM
[4]
  Emax: 92%

## COc1cc(OC(=O)N(CC(=O)O)[C@@H](C)c2cccc(OCc3coc(-c4ccc(Cl)cc4)n3)c2)ccc1F
[1]
  EC50: 1440 nM
[2]
  EC50: 51 nM
[3]
  Emax: 74%
[4]
  Emax: 64%

## COC(=O)N(CC(=O)O)Cc1cccc(OCc2csc(-c3ccc(C(F)(F)F)cc3)n2)c1
[1]
  EC50: 3440 nM
[8]
  Vd: 0.3 L/kg
[5]
  EC50: 811 nM
[9]
  half-life: 7.9 h
[2]
  EC50: 46.6 nM
Cricetulus griseus
  Emax: 65%
[3]
  Emax: 73%
[4]
  Emax: 73%
Hamster [6]
  Activity: 72%
Hamster [7]
  Activity: 52%
[10]
  MRT: 6 h
[14]
  concentration: 86.8 µM
[15]
  bioavailability: 75%
Hamster [11]
  Activity: 126%
Hamster [12]
  Activity: 308%
[13]
  clearance: 0.5 mL/min/kg

## Cc1cccc(OC(=O)N(CC(=O)O)[C@@H](C)c2cccc(OCc3coc(-c4ccc(Cl)cc4)n3)c2)c1
[1]
  EC50: 571 nM
[2]
  EC50: 22 nM
[3]
  Emax: 83%
[4]
  Emax: 62%

## COC(=O)N(CC(=O)O)Cc1cccc(OCc2csc(-c3cccc(Cl)c3)n2)c1
[1]
  EC50: 4020 nM
[2]
  EC50: 1450 nM
[3]
  Emax: 54%
[4]
  Emax: 117%

## COC(=O)N(CC(=O)O)Cc1cccc(OCc2csc(-c3ccc(Cl)cc3)n2)c1
[1]
  EC50: 4690 nM
[2]
  EC50: 90 nM
[3]
  Emax: 35%
[4]
  Emax: 90%

## COC(=O)N(CC(=O)O)Cc1cccc(OCc2csc(-c3ccccc3)n2)c1
[1]
  EC50: > 25000 nM
[2]
  EC50: 304 nM
[4]
  Emax: 70%

## C[C@@H](c1cccc(OCc2coc(-c3ccc(Cl)cc3)n2)c1)N(CC(=O)O)C(=O)Oc1ccccc1
[1]
  EC50: 1690 nM
[2]
  EC50: 145 nM
[3]
  Emax: 43%
[4]
  Emax: 53%

## COC(=O)N(CC(=O)O)Cc1cccc(OCc2coc(-c3ccc(C)cc3)n2)c1
[1]
  EC50: 15600 nM
[2]
  EC50: 29.9 nM
[3]
  Emax: 94%
[4]
  Emax: 85%

## COC(=O)N(CC(=O)O)Cc1cccc(OCc2coc(-c3ccc(C(F)(F)F)cc3)n2)c1
[1]
  EC50: 4810 nM
[2]
  EC50: 68 nM
[3]
  Emax: 34%
[4]
  Emax: 74%

## COc1ccc(OC(=O)N(CC(=O)O)[C@@H](C)c2cccc(OCc3coc(-c4ccc(Cl)cc4)n3)c2)cc1
[1]
  EC50: 970 nM
[2]
  EC50: 66 nM
[3]
  Emax: 62%
[4]
  Emax: 69%

## COC(=O)N(CC(=O)O)[C@@H](C)c1cccc(OCc2coc(-c3ccc(C)cc3)n2)c1
[1]
  EC50: 20700 nM
[2]
  EC50: 87 nM
[3]
  Emax: 130%
[4]
  Emax: 87%

## Cc1ccc(F)c(OC(=O)N(CC(=O)O)[C@@H](C)c2cccc(OCc3coc(-c4ccc(Cl)cc4)n3)c2)c1
[1]
  EC50: 710 nM
[2]
  EC50: 471 nM
[3]
  Emax: 58%
[4]
  Emax: 56%

## COC(=O)N(CC(=O)O)Cc1cccc(OCc2coc(-c3ccccc3)n2)c1
[1]
  EC50: > 25000 nM
[2]
  EC50: 1230 nM
[4]
  Emax: 105%

## COC(=O)N(CC(=O)O)Cc1cccc(OCc2coc(-c3ccc(F)cc3)n2)c1
[1]
  EC50: > 25000 nM
[2]
  EC50: 235 nM
[4]
  Emax: 88%

## COC(=O)N(CC(=O)O)Cc1cccc(OCc2csc(-c3ccccc3Cl)n2)c1
[1]
  EC50: 5040 nM
[2]
  EC50: > 2500 nM
[3]
  Emax: 55%
